# Legend:
# Format in all cases: functional
# Staphylococcus aureus [1] = experiment: Antibacterial activity against MLS-resistant Staphylococcus aureus PU 32 expressing inducible ermA gene assessed as reduction in microbial growth by CLSI based two-fold broth dilution method
# Streptococcus pneumoniae [2] = experiment: Antibacterial activity against erythromycin-susceptible Streptococcus pneumoniae ATCC49619 assessed as reduction in microbial growth by CLSI based two-fold broth dilution method
# Streptococcus pneumoniae [3] = experiment: Bactericidal activity against erythromycin-susceptible Streptococcus pneumoniae ATCC49619 pretreated followed by subculture in absence of compound measured after 24 hrs
# Method in brief: (§1)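 Isolates were identified by 16S rDNA sequencing. MIC was determined by CLSI-recommended two-fold broth dilution. For MBC, samples from 1–8 fold MIC were transferred to culture medium and subcultured for 24 h without antibiotic.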
# Haemophilus influenzae [4] = experiment: Antibacterial activity against azithromycin-susceptible Haemophilus influenzae ATCC 49247 assessed as reduction in microbial growth by CLSI based two-fold broth dilution method
# Streptococcus pneumoniae [5] = experiment: Selectivity ratio of MBC to MIC for erythromycin-susceptible Streptococcus pneumoniae ATCC49619; method in brief: as §1
# Streptococcus pneumoniae [6] = experiment: Antibacterial activity against Streptococcus pneumoniae 07P390 expressing constitutive ermB gene assessed as reduction in microbial growth by CLSI based two-fold broth dilution method
# Streptococcus pneumoniae [7] = experiment: Antibacterial activity against penicillin-susceptible Streptococcus pneumoniae PU 09 expressing mef gene assessed as reduction in microbial growth by CLSI based two-fold broth dilution method
# Streptococcus pneumoniae [8] = experiment: Bactericidal activity against penicillin-susceptible Streptococcus pneumoniae PU 09 expressing mef gene pretreated followed by subculture in absence of compound measured after 24 hrs; method in brief: as §1
# Streptococcus pneumoniae [9] = experiment: Selectivity ratio of MBC to MIC for penicillin-susceptible Streptococcus pneumoniae PU 09 expressing mef gene; method in brief: as §1
# Haemophilus influenzae [10] = experiment: Bactericidal activity against azithromycin-susceptible Haemophilus influenzae ATCC 49247 pretreated followed by subculture in absence of compound measured after 24 hrs; method in brief: as §1
# Haemophilus influenzae [11] = experiment: Selectivity ratio of MBC to MIC for azithromycin-susceptible Haemophilus influenzae ATCC 49247; method in brief: as §1
# Streptococcus pyogenes [12] = experiment: Antibacterial activity against MLS-resistant Streptococcus pyogenes 01-968 expressing inducible ermB gene assessed as reduction in microbial growth by CLSI based two-fold broth dilution method
# Streptococcus pyogenes [13] = experiment: Bactericidal activity against MLS-resistant Streptococcus pyogenes 01-968 expressing inducible ermB gene pretreated followed by subculture in absence of compound measured after 24 hrs
# Method in brief: (§2)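 MBC assay. Following MIC determination by CLSI standard two-fold broth dilution, samples at 1–8 fold MIC were transferred to fresh culture medium. They were subcultured for 24 h without antibiotic. Isolates were identified by 16S rDNA sequencing. S. aureus ATCC 29213 was used as a control strain.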
# Streptococcus pyogenes [14] = experiment: Selectivity ratio of MBC to MIC for MLS-resistant Streptococcus pyogenes 01-968 expressing inducible ermB gene
# Method in brief: (§3)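 MBC/MIC ratio. MIC was measured by CLSI standard two-fold broth dilution. MBC was measured by transferring samples at 1–8 fold MIC to culture medium and subculturing for 24 h without antibiotic. Isolates were identified by 16S rDNA sequencing.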
# Staphylococcus aureus [15] = experiment: Bactericidal activity against MLS/methicillin-resistant Staphylococcus aureus PU 32 expressing inducible ermA gene pretreated followed by subculture in absence of compound measured after 24 hrs; method in brief: as §2
# Staphylococcus aureus [16] = experiment: Selectivity ratio of MBC to MIC for MLS/methicillin-resistant Staphylococcus aureus PU 32 expressing inducible ermA gene; method in brief: as §3
# Staphylococcus aureus [17] = experiment: Antibacterial activity against MLS-resistant Staphylococcus aureus PU 20 expressing constitutive ermC gene assessed as reduction in microbial growth by CLSI based two-fold broth dilution method
# Staphylococcus aureus [18] = experiment: Bactericidal activity against MLS-resistant Staphylococcus aureus PU 20 expressing constitutive ermC gene pretreated followed by subculture in absence of compound measured after 24 hrs; method in brief: as §2
# Staphylococcus aureus [19] = experiment: Selectivity ratio of MBC to MIC for MLS-resistant Staphylococcus aureus PU 20 expressing constitutive ermC gene; method in brief: as §3
# Streptococcus pneumoniae [20] = experiment: Bactericidal activity against Streptococcus pneumoniae 07P390 expressing constitutive ermB gene pretreated followed by subculture in absence of compound measured after 24 hrs; method in brief: as §1
# Streptococcus pneumoniae [21] = experiment: Selectivity ratio of MBC to MIC for Streptococcus pneumoniae 07P390 expressing constitutive ermB gene; method in brief: as §1
# Streptococcus pyogenes [22] = experiment: Antibacterial activity against MLS-resistant Streptococcus pyogenes 12-206 expressing constitutive ermA gene assessed as reduction in microbial growth by CLSI based two-fold broth dilution method
# Streptococcus pyogenes [23] = experiment: Bactericidal activity against MLS-resistant Streptococcus pyogenes 12-206 expressing constitutive ermA gene pretreated followed by subculture in absence of compound measured after 24 hrs; method in brief: as §2
# Streptococcus pyogenes [24] = experiment: Selectivity ratio of MBC to MIC for MLS-resistant Streptococcus pyogenes 12-206 expressing constitutive ermA gene; method in brief: as §3
# Streptococcus pyogenes [25] = experiment: Antibacterial activity against Streptococcus pyogenes 12-207 expressing mef gene assessed as reduction in microbial growth by CLSI based two-fold broth dilution method
# Streptococcus pyogenes [26] = experiment: Bactericidal activity against Streptococcus pyogenes 12-207 expressing mef gene pretreated followed by subculture in absence of compound measured after 24 hrs; method in brief: as §1
# Streptococcus pyogenes [27] = experiment: Selectivity ratio of MBC to MIC for Streptococcus pyogenes 12-207 expressing mef gene; method in brief: as §1
# Moraxella catarrhalis [28] = experiment: Antibacterial activity against erythromycin-susceptible Moraxella catarrhalis 13L332 assessed as reduction in microbial growth by CLSI based two-fold broth dilution method
# Moraxella catarrhalis [29] = experiment: Bactericidal activity against erythromycin-susceptible Moraxella catarrhalis 13L332 pretreated followed by subculture in absence of compound measured after 24 hrs; method in brief: as §1
# Moraxella catarrhalis [30] = experiment: Selectivity ratio of MBC to MIC for erythromycin-susceptible Moraxella catarrhalis 13L332; method in brief: as §1
smiles,measurement,setting,value
CC[C@H]1OC(=O)[C@@](C)(F)C(=O)[C@H](C)[C@@H](O[C@@H]2O[C@H](C)C[C@H](N(C)C)[C@H]2O)[C@](C)(OC)C[C@@H](C)/C(=N\OCC#Cc2cncc3ccccc23)[C@H](C)[C@H]2OC(=O)O[C@@]21C,MIC,Staphylococcus aureus [1],4 µg/mL
same,MIC,Streptococcus pneumoniae [2],2 µg/mL
same,MBC,Streptococcus pneumoniae [3],4 µg/mL
same,MIC,Haemophilus influenzae [4],64 µg/mL
same,Selectivity ratio,Streptococcus pneumoniae [5],2
same,MIC,Streptococcus pneumoniae [6],> 32 µg/mL
same,MIC,Streptococcus pneumoniae [7],8 µg/mL
same,MBC,Streptococcus pneumoniae [8],8 µg/mL
same,Selectivity ratio,Streptococcus pneumoniae [9],1
same,MBC,Haemophilus influenzae [10],128 µg/mL
same,Selectivity ratio,Haemophilus influenzae [11],2
same,MIC,Streptococcus pyogenes [12],0.5 µg/mL
same,MBC,Streptococcus pyogenes [13],> 4 µg/mL
same,Selectivity ratio,Streptococcus pyogenes [14],>8
same,MBC,Staphylococcus aureus [15],> 32 µg/mL
same,Selectivity ratio,Staphylococcus aureus [16],>8
same,MIC,Staphylococcus aureus [17],64 µg/mL
same,MBC,Staphylococcus aureus [18],> 256 µg/mL
same,Selectivity ratio,Staphylococcus aureus [19],>4
CC[C@H]1OC(=O)[C@@](C)(F)C(=O)[C@H](C)[C@@H](O[C@@H]2O[C@H](C)C[C@H](N(C)C)[C@H]2O)[C@](C)(OC)C[C@@H](C)/C(=N\OCC#Cc2ccc3c(c2)c(=O)c(C(N)=O)cn3C2CC2)[C@H](C)[C@H]2OC(=O)O[C@@]21C,MIC,Staphylococcus aureus [1],1 µg/mL
same,MIC,Streptococcus pneumoniae [2],≤ 0.008 µg/mL
same,MBC,Streptococcus pneumoniae [3],≤ 0.008 µg/mL
same,MIC,Haemophilus influenzae [4],32 µg/mL
same,MIC,Streptococcus pneumoniae [6],0.25 µg/mL
same,MIC,Streptococcus pneumoniae [7],0.25 µg/mL
same,MBC,Streptococcus pneumoniae [8],0.5 µg/mL
same,Selectivity ratio,Streptococcus pneumoniae [9],2
same,MBC,Streptococcus pneumoniae [20],> 2 µg/mL
same,Selectivity ratio,Streptococcus pneumoniae [21],>8
same,MBC,Haemophilus influenzae [10],128 µg/mL
same,Selectivity ratio,Haemophilus influenzae [11],4
same,MIC,Streptococcus pyogenes [12],≤ 0.002 µg/mL
same,MBC,Streptococcus pyogenes [13],> 0.016 µg/mL
same,Selectivity ratio,Streptococcus pyogenes [14],>8
same,MBC,Staphylococcus aureus [15],8 µg/mL
same,Selectivity ratio,Staphylococcus aureus [16],8
same,MIC,Staphylococcus aureus [17],128 µg/mL
same,MBC,Staphylococcus aureus [18],> 256 µg/mL
same,MIC,Streptococcus pyogenes [22],1 µg/mL
same,MBC,Streptococcus pyogenes [23],> 8 µg/mL
same,Selectivity ratio,Streptococcus pyogenes [24],>8
same,MIC,Streptococcus pyogenes [25],0.25 µg/mL
same,MBC,Streptococcus pyogenes [26],2 µg/mL
same,Selectivity ratio,Streptococcus pyogenes [27],8
same,MIC,Moraxella catarrhalis [28],4 µg/mL
same,MBC,Moraxella catarrhalis [29],> 32 µg/mL
same,Selectivity ratio,Moraxella catarrhalis [30],>8
CC[C@H]1OC(=O)[C@@](C)(F)C(=O)[C@H](C)[C@@H](O[C@@H]2O[C@H](C)C[C@H](N(C)C)[C@H]2O)[C@](C)(OC)C[C@@H](C)/C(=N\OC/C=C/c2cnc3ccccc3c2N)[C@H](C)[C@H]2OC(=O)O[C@@]21C,MIC,Staphylococcus aureus [1],1 µg/mL
same,MIC,Streptococcus pneumoniae [2],0.125 µg/mL
same,MBC,Streptococcus pneumoniae [3],0.25 µg/mL
same,MIC,Haemophilus influenzae [4],16 µg/mL
same,Selectivity ratio,Streptococcus pneumoniae [5],2
same,MIC,Streptococcus pneumoniae [6],32 µg/mL
same,MIC,Streptococcus pneumoniae [7],2 µg/mL
same,MBC,Streptococcus pneumoniae [8],2 µg/mL
same,Selectivity ratio,Streptococcus pneumoniae [9],1
same,MBC,Streptococcus pneumoniae [20],32 µg/mL
same,Selectivity ratio,Streptococcus pneumoniae [21],1
same,MBC,Haemophilus influenzae [10],32 µg/mL
same,Selectivity ratio,Haemophilus influenzae [11],2
same,MIC,Streptococcus pyogenes [12],0.016 µg/mL
same,MBC,Streptococcus pyogenes [13],> 0.125 µg/mL
same,Selectivity ratio,Streptococcus pyogenes [14],>8
same,MBC,Staphylococcus aureus [15],8 µg/mL
same,Selectivity ratio,Staphylococcus aureus [16],8
same,MIC,Staphylococcus aureus [17],64 µg/mL
same,MBC,Staphylococcus aureus [18],128 µg/mL
same,Selectivity ratio,Staphylococcus aureus [19],2
CC[C@H]1OC(=O)[C@@](C)(F)C(=O)[C@H](C)[C@@H](O[C@@H]2O[C@H](C)C[C@H](N(C)C)[C@H]2O)[C@](C)(OC)C[C@@H](C)/C(=N\OCC#Cc2ccc3c(c2)c(=O)c(C(=O)NC)cn3C2CC2)[C@H](C)[C@H]2OC(=O)O[C@@]21C,MIC,Staphylococcus aureus [1],1 µg/mL
same,MIC,Streptococcus pneumoniae [2],≤ 0.008 µg/mL
same,MBC,Streptococcus pneumoniae [3],≤ 0.008 µg/mL
same,MIC,Haemophilus influenzae [4],64 µg/mL
same,MIC,Streptococcus pneumoniae [6],0.25 µg/mL
same,MIC,Streptococcus pneumoniae [7],0.5 µg/mL
same,MBC,Streptococcus pneumoniae [8],0.5 µg/mL
same,Selectivity ratio,Streptococcus pneumoniae [9],1
same,MBC,Streptococcus pneumoniae [20],> 2 µg/mL
same,Selectivity ratio,Streptococcus pneumoniae [21],>8
same,MBC,Haemophilus influenzae [10],256 µg/mL
same,Selectivity ratio,Haemophilus influenzae [11],4
same,MIC,Streptococcus pyogenes [12],≤ 0.002 µg/mL
same,MBC,Streptococcus pyogenes [13],> 0.016 µg/mL
same,Selectivity ratio,Streptococcus pyogenes [14],>8
same,MBC,Staphylococcus aureus [15],> 8 µg/mL
same,Selectivity ratio,Staphylococcus aureus [16],>8
same,MIC,Staphylococcus aureus [17],128 µg/mL
same,MBC,Staphylococcus aureus [18],> 256 µg/mL
same,MIC,Streptococcus pyogenes [22],0.5 µg/mL
same,MBC,Streptococcus pyogenes [23],> 4 µg/mL
same,Selectivity ratio,Streptococcus pyogenes [24],>8
same,MIC,Streptococcus pyogenes [25],0.25 µg/mL
same,MBC,Streptococcus pyogenes [26],1 µg/mL
same,Selectivity ratio,Streptococcus pyogenes [27],4
same,MIC,Moraxella catarrhalis [28],4 µg/mL
same,MBC,Moraxella catarrhalis [29],> 32 µg/mL
same,Selectivity ratio,Moraxella catarrhalis [30],>8
CC[C@H]1OC(=O)[C@@](C)(F)C(=O)[C@H](C)[C@@H](O[C@@H]2O[C@H](C)C[C@H](N(C)C)[C@H]2O)[C@](C)(OC)C[C@@H](C)/C(=N\OCC#Cc2ccc3c(c2)c(=O)c(C(=O)NC)cn3CC)[C@H](C)[C@H]2OC(=O)O[C@@]21C,MIC,Staphylococcus aureus [1],2 µg/mL
same,MIC,Streptococcus pneumoniae [2],≤ 0.008 µg/mL
same,MBC,Streptococcus pneumoniae [3],≤ 0.008 µg/mL
same,MIC,Haemophilus influenzae [4],32 µg/mL
same,MIC,Streptococcus pneumoniae [6],0.125 µg/mL
same,MIC,Streptococcus pneumoniae [7],0.25 µg/mL
same,MBC,Streptococcus pneumoniae [8],1 µg/mL
same,Selectivity ratio,Streptococcus pneumoniae [9],4
same,MBC,Streptococcus pneumoniae [20],> 1 µg/mL
same,Selectivity ratio,Streptococcus pneumoniae [21],>8
same,MBC,Haemophilus influenzae [10],64 µg/mL
same,Selectivity ratio,Haemophilus influenzae [11],2
same,MIC,Streptococcus pyogenes [12],≤ 0.002 µg/mL
same,MBC,Streptococcus pyogenes [13],> 0.016 µg/mL
same,Selectivity ratio,Streptococcus pyogenes [14],>8
same,MBC,Staphylococcus aureus [15],> 16 µg/mL
same,Selectivity ratio,Staphylococcus aureus [16],>8
same,MIC,Staphylococcus aureus [17],128 µg/mL
same,MBC,Staphylococcus aureus [18],> 256 µg/mL
same,MIC,Streptococcus pyogenes [22],0.125 µg/mL
same,MBC,Streptococcus pyogenes [23],> 1 µg/mL
same,Selectivity ratio,Streptococcus pyogenes [24],>8
same,MIC,Streptococcus pyogenes [25],0.25 µg/mL
same,MBC,Streptococcus pyogenes [26],1 µg/mL
same,Selectivity ratio,Streptococcus pyogenes [27],4
same,MIC,Moraxella catarrhalis [28],4 µg/mL
same,MBC,Moraxella catarrhalis [29],> 32 µg/mL
same,Selectivity ratio,Moraxella catarrhalis [30],>8

# — ChEMBL document CHEMBL4346654 (Eur J Med Chem, 2019)
